Consider 29 compounds from ChEMBL document CHEMBL4346656, “Synthesis of urea analogues bearing N-alkyl-N'-(thiophen-2-yl) scaffold and evaluation of their innate immune response to toll-like receptors” (Eur J Med Chem, 2019).

What all share (format): cell-based
The target in data set [1] is T1, Toll-like receptor 2 (Homo sapiens, UniProt O60603). Nature of the data set: Agonist activity at human TLR2 expressed in HEK-Blue cells assessed as activation of SEAP incubated for 24 hrs by quanti-blue SEAP assay. The essentials: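 TLR2 agonism in HEK-Blue hTLR2 cells, 4 × 10⁴/well, pre-cultured 24 h in DMEM/10% FBS at 37 °C, then treated 24 h with compound in fresh DMEM (tested up to 200 μM). Supernatant SEAP was read with QUANTI-Blue at 37 °C for 0.5–1 h, A620. EC50 came from at least three independent repeats.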
T1 sequence (O60603 whole entry): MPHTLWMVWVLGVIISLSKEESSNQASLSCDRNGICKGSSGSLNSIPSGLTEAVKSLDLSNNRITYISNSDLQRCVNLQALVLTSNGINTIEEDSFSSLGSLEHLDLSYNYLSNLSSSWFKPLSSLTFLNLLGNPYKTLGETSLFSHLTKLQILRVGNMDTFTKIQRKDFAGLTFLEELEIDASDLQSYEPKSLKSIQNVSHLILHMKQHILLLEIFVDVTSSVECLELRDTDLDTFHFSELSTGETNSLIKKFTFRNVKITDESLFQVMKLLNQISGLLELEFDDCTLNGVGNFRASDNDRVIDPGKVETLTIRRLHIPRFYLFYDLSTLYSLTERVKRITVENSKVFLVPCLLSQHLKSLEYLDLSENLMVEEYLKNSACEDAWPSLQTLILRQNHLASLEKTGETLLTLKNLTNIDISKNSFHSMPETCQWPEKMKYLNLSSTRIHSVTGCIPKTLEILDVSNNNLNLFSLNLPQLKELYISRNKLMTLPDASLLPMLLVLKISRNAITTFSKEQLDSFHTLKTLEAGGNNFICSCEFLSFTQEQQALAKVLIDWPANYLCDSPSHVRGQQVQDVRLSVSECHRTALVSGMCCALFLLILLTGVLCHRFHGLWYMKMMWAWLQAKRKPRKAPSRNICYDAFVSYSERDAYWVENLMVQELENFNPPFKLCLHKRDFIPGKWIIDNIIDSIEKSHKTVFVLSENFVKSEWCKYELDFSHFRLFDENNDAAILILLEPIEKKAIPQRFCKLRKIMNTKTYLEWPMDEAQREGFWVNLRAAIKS

Data set [2] has as its target T2, Toll-like receptor 1/2 (Homo sapiens) (UniProt O60603+Q15399). Nature of the data set: Agonist activity at human TLR1/2 expressed in HEK-Blue cells assessed as activation of SEAP at 0.5 uM incubated for 24 hrs by quanti-blue SEAP assay in presence of Anti-hTLR2-IgA. Summed up: (§1)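 HEK-Blue hTLR2 cells (endogenous TLR1 and TLR6) were seeded at 4 × 10⁴/well in DMEM with 10% FBS and grown 24 h at 37 °C. The medium was then replaced with DMEM holding 0.5 μM compound plus anti-hTLR1-IgG, anti-hTLR2-IgA or anti-hTLR6 antibody (0–10 μg/mL) for 24 h. Supernatant was mixed 1:1 with QUANTI-Blue for 0.5–1 h at 37 °C and A620 read.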

Data set [3] concerns the target Toll-like receptor 3 (Homo sapiens) (UniProt O15455). Nature of the data set: Agonist activity at human TLR3 expressed in HEK-Blue cells assessed as activation of SEAP up to 100 uM incubated for 24 hrs by quanti-blue SEAP assay. Summed up:
(§2)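 HEK-Blue hTLR3 or hTLR4 cells were seeded at 4 × 10⁴/well and pre-grown 24 h, then incubated 24 h with compound at 0–100 μM. […] SEAP in the supernatant was read by QUANTI-Blue at OD620.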

Data set [4] has as its target Toll-like receptor 4 (Homo sapiens) (UniProt O00206). Kind of data set: Agonist activity at human TLR4 expressed in HEK-Blue cells assessed as activation of SEAP up to 100 uM incubated for 24 hrs by quanti-blue SEAP assay. Summed up: as §2
Data set [5] concerns the target T1, Toll-like receptor 2. Kind of data set: Agonist activity at human TLR2 expressed in HEK-Blue cells assessed as increase in TLR2 expression at 0.1 uM incubated for 24 hrs by Western blot analysis relative to control. Summed up:
(§3)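 Western blot: HEK-Blue hTLR2 cells, 1.5 × 10⁶/well, were grown 24 h, then treated in serum-free DMEM with compound (0–50 μM) for 24 h. Cells were lysed in RIPA/PMSF, equal lysate loaded, SDS-PAGE, nitrocellulose. Membranes were blocked with 5% milk, probed overnight at 4 °C with rabbit anti-TLR2 (1:2000), then HRP secondary, with GAPDH as loading control. Three independent experiments.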

Data set [6] has as its target T1, Toll-like receptor 2. Nature of the data set: Agonist activity at human TLR2 expressed in HEK-Blue cells assessed as increase in TLR2 expression at 10 uM incubated for 24 hrs by Western blot analysis relative to control. Summed up: as §3
Data set [7] addresses T2, Toll-like receptor 1/2 (Homo sapiens). Nature of the data set: Agonist activity at human TLR1/2 expressed in HEK-Blue cells assessed as activation of SEAP at 0.5 uM incubated for 24 hrs by quanti-blue SEAP assay in presence of Anti-hTLR1-IgG. The essentials:
as §1

The target of data set [8] is T1, Toll-like receptor 2. Nature of the data set: Agonist activity at human TLR2 in PMA differentiated THP-1 cells assessed as TNF-alpha production incubated for 4 hrs by ELISA. Summed up: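 THP-1 cells (2.5 × 10⁵/mL) were differentiated with 100 nM PMA in RPMI/10% FBS for 24 h at 37 °C, 5% CO₂. They were washed, rested 24 h in fresh medium, then treated 4 h with compound in serum-free RPMI. Supernatant TNF-α was measured by sandwich ELISA against recombinant standards, duplicate samples. Mean ± SD, three independent experiments.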
(In general: ELISA stands for enzyme-linked immunosorbent assay.)

Data set [9] concerns the target T1, Toll-like receptor 2. Nature of the data set: Agonist activity at human TLR2 expressed in HEK-Blue cells assessed as NF-kappaB activation at 10 uM incubated for 24 hrs in presence of NF-kappaB inhibitor, triptolide by quanti-blue SEAP assay. Summed up: (§4)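 HEK-Blue hTLR2 cells (human TLR2 plus NF-κB-driven SEAP reporter in HEK293) were seeded at 4 × 10⁴/well and pre-grown 24 h at 37 °C. They were then exposed 24 h to compound in DMEM, with or without triptolide. SEAP in the supernatant was read with QUANTI-Blue (1:1, 37 °C, 0.5–1 h) at A620. Mean ± SD of three independent experiments.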

The nature of data set [10]: Cytotoxicity against human HEK-Blue cells transfected with hTLR2 assessed as cell viability upto 100 uM incubated for 24 hrs by CCK8 assay. The essentials:
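HEK-Blue hTLR2 cells, 4 × 10⁴/well, were pre-cultured 24 h in DMEM/10% FBS at 37 °C, then exposed to compound for 24 h at 37 °C. Half the medium was removed, CCK-8 added, and incubation run 1–4 h at 37 °C before reading A450. Mean ± SD of three independent experiments.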
(In general: Formazan colour is commonly taken as a measure of viable cells.)

The target in a further data set is TLR2/TLR6 (Homo sapiens) (UniProt O60603+Q9Y2C9). Nature of the data set: Agonist activity at human TLR2/6 expressed in HEK-Blue cells assessed as activation of SEAP at 0.5 uM incubated for 24 hrs by quanti-blue SEAP assay in presence of Anti-hTLR6-IgG. The essentials:
as §1

The target in data set [11] is Toll-like receptor 4 (Homo sapiens) (UniProt O00206). Kind of data set: Agonist activity at human TLR4 expressed in HEK-Blue cells assessed as activation of SEAP at 10 ug/ml incubated for 24 hrs by quanti-blue SEAP assay.
Toll-like receptor 4 (Homo sapiens), sequence (O00206 whole entry): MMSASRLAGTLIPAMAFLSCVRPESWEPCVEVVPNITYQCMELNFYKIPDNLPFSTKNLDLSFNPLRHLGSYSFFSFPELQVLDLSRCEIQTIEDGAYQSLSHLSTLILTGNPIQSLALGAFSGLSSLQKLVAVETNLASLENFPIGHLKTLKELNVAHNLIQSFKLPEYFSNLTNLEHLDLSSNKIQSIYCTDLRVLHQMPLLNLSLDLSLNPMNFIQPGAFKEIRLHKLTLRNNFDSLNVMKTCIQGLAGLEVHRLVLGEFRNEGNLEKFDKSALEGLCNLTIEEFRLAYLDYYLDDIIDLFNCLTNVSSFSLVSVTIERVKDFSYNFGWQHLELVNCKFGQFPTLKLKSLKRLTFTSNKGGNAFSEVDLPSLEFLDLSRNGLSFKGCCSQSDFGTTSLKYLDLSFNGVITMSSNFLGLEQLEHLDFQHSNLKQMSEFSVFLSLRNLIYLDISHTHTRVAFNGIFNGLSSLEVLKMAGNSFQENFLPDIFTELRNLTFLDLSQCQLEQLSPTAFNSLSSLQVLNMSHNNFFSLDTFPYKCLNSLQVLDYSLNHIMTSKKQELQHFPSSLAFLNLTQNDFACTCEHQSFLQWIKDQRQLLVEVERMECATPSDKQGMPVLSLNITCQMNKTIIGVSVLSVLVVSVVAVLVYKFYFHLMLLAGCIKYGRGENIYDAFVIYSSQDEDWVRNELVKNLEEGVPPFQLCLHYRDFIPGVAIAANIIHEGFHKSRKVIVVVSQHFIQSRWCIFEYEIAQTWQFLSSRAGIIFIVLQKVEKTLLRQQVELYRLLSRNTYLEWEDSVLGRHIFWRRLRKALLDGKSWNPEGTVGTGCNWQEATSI
The target of data set [12] is T1, Toll-like receptor 2. Nature of the data set: Agonist activity at human TLR2 expressed in HEK-Blue cells assessed as NF-kappaB activation at 10 uM incubated for 24 hrs by quanti-blue SEAP assay. The essentials:
as §4

Activity calls are given as the source filed them. The rule behind the calls is not given here.

Toll-like receptor 3 (Homo sapiens), sequence (O15455 whole entry): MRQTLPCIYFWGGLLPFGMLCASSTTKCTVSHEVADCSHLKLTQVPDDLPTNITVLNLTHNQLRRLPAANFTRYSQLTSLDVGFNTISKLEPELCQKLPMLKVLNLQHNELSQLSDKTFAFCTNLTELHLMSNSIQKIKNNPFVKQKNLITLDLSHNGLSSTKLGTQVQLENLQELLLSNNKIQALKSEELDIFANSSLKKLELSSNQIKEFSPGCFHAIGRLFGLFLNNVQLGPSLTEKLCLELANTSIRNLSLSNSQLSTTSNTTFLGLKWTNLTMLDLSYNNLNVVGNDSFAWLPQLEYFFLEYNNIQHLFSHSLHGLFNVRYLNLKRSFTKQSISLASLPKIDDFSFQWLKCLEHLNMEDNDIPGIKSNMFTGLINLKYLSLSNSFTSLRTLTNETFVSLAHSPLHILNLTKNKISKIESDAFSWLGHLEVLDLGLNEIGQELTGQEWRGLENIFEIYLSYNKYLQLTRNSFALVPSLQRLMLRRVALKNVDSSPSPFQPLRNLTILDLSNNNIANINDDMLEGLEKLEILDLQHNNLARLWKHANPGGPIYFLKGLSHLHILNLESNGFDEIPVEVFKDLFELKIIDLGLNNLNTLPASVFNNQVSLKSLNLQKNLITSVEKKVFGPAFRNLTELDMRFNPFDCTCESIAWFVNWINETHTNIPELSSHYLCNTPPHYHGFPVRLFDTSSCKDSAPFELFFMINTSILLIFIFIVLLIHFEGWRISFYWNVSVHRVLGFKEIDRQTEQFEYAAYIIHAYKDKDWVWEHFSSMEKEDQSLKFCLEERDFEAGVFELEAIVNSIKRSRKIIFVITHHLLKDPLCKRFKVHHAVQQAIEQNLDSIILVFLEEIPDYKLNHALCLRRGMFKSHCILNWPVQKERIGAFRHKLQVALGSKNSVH

As to `CCCOC(=O)c1c(NC(=O)N2CCN(C)CC2)sc2c1CCCC2`, the EC50 at Toll-like receptor 2 [1] (read-out: EC50) stood at 6.63 µM.
Consider `CCN1CCN(C(=O)Nc2sc3c(c2C(=O)OC(C)C)CCC3)CC1`, for which the EC50 entry at Toll-like receptor 2 [1] is “Not Active”.
For the compound `CCOC(=O)c1c(NC(=O)N2CCN(C(C)=O)CC2)sc2c1CCC2`, on Toll-like receptor 2 [1], the EC50 entry is given as “Not Active”.
For the compound `CCCOC(=O)c1c(NC(=O)N2CCN(C)CC2)sc2c1CCC2`, the EC50 at Toll-like receptor 2 [1] (read-out: EC50) turned out to be 14.2 µM.
On to `CCCOC(=O)c1c(NC(=S)N2CCN(C)CC2)sc2c1CCCC2`, for which, on Toll-like receptor 2 [1], the half-maximal effective concentration (EC50) entry is given as “Not Active”.
For the compound `CCOC(=O)c1c(NC(=O)N2CCN(C)CC2)sc2c1CCCC2`, the concentration for a half-maximal effect (EC50) at Toll-like receptor 2 [1] (read-out: EC50) was found to be 0.35 µM.
With `CC(C)OC(=O)c1c(NC(=S)N2CCN(C)CC2)sc2c1CCCC2`, at Toll-like receptor 2 [1] (read-out: EC50), the EC50 was determined as 45.2 µM.
For the compound `CCOC(=O)c1c(NC(=S)N2CCN(c3ccccc3)CC2)sc2c1CCC2`, the concentration for a half-maximal effect (EC50) entry at Toll-like receptor 2 [1] is listed as “Not Active”.
On to `CC(C)OC(=O)c1c(NC(=S)N2CCNCC2)sc2c1CCC2`, for which the EC50 result at Toll-like receptor 2 [1] is on record as “Not Active”.
Turning to `CC(C)OC(=O)c1c(NC(=O)N2CCN(C)CC2)sc2c1CCC2`, the EC50 at Toll-like receptor 2 [1] (read-out: EC50) was 4.59 µM.
For the compound `CC(C)OC(=O)c1c(NC(=S)N2CCN(c3ccccc3)CC2)sc2c1CCC2`, the EC50 entry on Toll-like receptor 2 [1] is listed as “Not Active”.
As for `COC(=O)c1c(NC(=O)N2CCN(C)CC2)sc2c1CCC(C)C2` (stereo unspecified), the EC50 on Toll-like receptor 2 [1] (read-out: EC50) came out at 11.8 µM.
On to `CCOC(=O)c1c(NC(=O)N2CCN(CC)CC2)sc2c1CCC2`, for which, at Toll-like receptor 2 [1] (read-out: EC50), the EC50 was 8.55 µM.
On to `CCOC(=O)c1c(NC(=S)N2CCN(C)CC2)sc2c1CCC2`, for which, at Toll-like receptor 2 [1] (read-out: EC50), the 50% effective concentration (EC50) turned out to be 3.46 µM.
For `CCOC(=O)c1c(NC(=S)N2CCN(C(C)=O)CC2)sc2c1CCC2`, on Toll-like receptor 2 [1], the EC50 entry was “Not Active”.
As to `COC(=O)c1c(NC(=O)N2CCN(C)CC2)sc2c1CCCC2`, the EC50 at Toll-like receptor 2 [1] (read-out: EC50) was 0.16 µM. Also, the outcome (in [2]; in data set [3]; in data set [4]; in data set [7]; on Toll-like receptor 2 [9]; in [11]) was inactive. Besides, the figures for the fold change (FC) on Toll-like receptor 2 [5] and on Toll-like receptor 2 [6] were above 5 and 8, respectively. In addition, the Activity result at Toll-like receptor 2 [8] was “Dose-dependent effect”; in data set [10] it was “Non-Toxic”. In addition, the outcome at TLR2/TLR6 (Homo sapiens) and on Toll-like receptor 2 [12] was Active.
For `CCCCCC1CCc2c(sc(NC(=O)N3CCN(C)CC3)c2C(=O)OC)C1` (stereo unspecified), the EC50 entry on Toll-like receptor 2 [1] is “Not Active”.
For the compound `CC(C)OC(=O)c1c(NC(=O)N2CCN(c3ccccc3)CC2)sc2c1CCC2`, the concentration giving a half-maximal response (EC50) entry on Toll-like receptor 2 [1] is “Not Active”.
`CCOC(=O)c1c(NC(=O)N2CCN(C)CC2)sc2c1CCC2`: the EC50 at Toll-like receptor 2 [1] (read-out: EC50) came out at 0.56 µM.
Take `COC(=O)c1c(NC(=O)N2CCN(C)CC2)sc2c1CCC2`: at Toll-like receptor 2 [1] (read-out: EC50), the EC50 came out at 0.45 µM.
As for `CC(=O)N1CCN(C(=S)Nc2sc3c(c2C(=O)OC(C)C)CCC3)CC1`, on Toll-like receptor 2 [1], the EC50 entry was “Not Active”.
Turning to `CC(C)OC(=O)c1c(NC(=S)N2CCN(C)CC2)sc2c1CCCCC2`, the EC50 result at Toll-like receptor 2 [1] was “Not Active”.
Regarding `CCOC(=O)c1c(NC(=O)N2CCCCC2)sc2c1CCC2`, the concentration for a half-maximal effect (EC50) entry on Toll-like receptor 2 [1] was “Not Active”.
Consider `COC(=O)c1c(NC(=O)N2CCN(C)CC2)sc2c1CCCCC2`, for which the concentration giving a half-maximal response (EC50) at Toll-like receptor 2 [1] (read-out: EC50) is 1.33 µM.
Consider `CCOC(=O)c1c(NC(=S)N2CCN(C)CC2)sc2c1CCCC2`, for which, on Toll-like receptor 2 [1] (read-out: EC50), the EC50 turned out to be 6.43 µM.
For the compound `CC(C)OC(=O)c1c(NC(=S)N2CCN(C)CC2)sc2c1CCC2`, the EC50 on Toll-like receptor 2 [1] (read-out: EC50) was determined as 16.4 µM.
As to `CCOC(=O)c1c(NC(=O)N2CCN(CCO)CC2)sc2c1CCC2`, the EC50 entry on Toll-like receptor 2 [1] was “Not Active”.
Consider `CCOC(=O)c1c(NC(=O)N2CCOCC2)sc2c1CCC2`, for which the EC50 result on Toll-like receptor 2 [1] is listed as “Not Active”.
As to `CN1CCN(C(=O)Nc2sc3c(c2C(=O)O)CCC3)CC1`, the EC50 result at Toll-like receptor 2 [1] is “Not Active”.

The EC50 is the concentration giving half of the maximal effect.
